From PubChem
Compounds with a hit are over-represented: about 2.9% of the library has one in this group of screens.
TRPC4 inh = TRPC4 (mouse) channel inhibition | Q9QUQ5 | HEK293 TRPC4beta/mu-opioid, DAMGO-evoked Fluo4 calcium flux; stronger effect = lower value | B-score at 10 µM | 300,000 compounds, 0.39% hits | AID 2247;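 active = B-score over 3 SD under the library average, no early fluorescence shift, positive overall ratio signal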
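Material: HEK293 cells with stable TRPC4beta plus mu-opioid receptor expression; probe or stimulus: DAMGO in two steps, submaximal then maximal; technique: Fluo4 calcium fluorescence by kinetic imaging, 5 s 1 Hz baseline; measure: integrated fluorescence ratio relative to baseline, converted to per-well B score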
TRPC6 activator = mouse TRPC6 channel activation. Q61143. HEK293-TRPC6 membrane potential dye fluorescence; stronger effect = higher value. B-score at 10 µM. 310,000 compounds, 0.13% hits;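 active = B-score of the integrated fluorescence ratio above library mean plus 3 SD, and starting fluorescence ratio within library mean plus 5 SD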;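 also: higher score means more depolarization so channel activation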
TRPC4 act = TRPC4 (mouse) channel activation | Q9QUQ5 | HEK293 TRPC4beta/mu-opioid, Fluo4 calcium fluorescence; stronger effect = higher value | B-score at 10 µM | 310,000 compounds, 0.49% hits;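 active = B-score above 5 SD of library B-scores, and initial fluorescence ratio not above library mean plus 5 SD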;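 also: positive B-score marks a calcium rise read as TRPC4 activation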
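Material: TRPC4beta and mu-opioid receptor HEK293 stable cells | Incubation: 45 min room-temperature Fluo4 loading, 110 s read | Detection: Kinetic Fluo4 calcium fluorescence | Measure: Integrated baseline-normalised fluorescence ratio, converted to per-well B score | Benchmarks: Low control buffer alone, high control maximal DAMGO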
TRPC6 inh = blocks the mouse TRPC6 cation channel; B-score at 10 µM; HEK293-TRPC6, membrane potential dye, ACh-evoked depolarization; stronger effect = lower value; 310,000 compounds, 1.1% hits; Q61143; AID 2553;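 active = B-score under library mean minus 3 SD, initial fluorescence not abnormally high, positive integrated signal ratio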;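 also: B-score derived from integrated fluorescence ratio over the kinetic read; more negative B-score means stronger inhibition of depolarization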
TRPC4 PAM = allosterically enhances the mouse TRPC4 cation channel; B-score at 10 µM; 310,000 compounds, 0.42% hits; HEK293 TRPC4beta/mu-opioid, DAMGO EC20, Fluo-4 Ca2+ flux; stronger effect = higher value;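 active = B-score of calcium response area above 5 SD of library B-scores, with initial fluorescence ratio within 5 SD of library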;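 also: B-score of integrated fluorescence ratio over time as area under calcium response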
Kir21 block = blocks the mouse Kir2.1 inward-rectifier potassium channel; P35561; HEK293-Kir2.1, FluxOR thallium flux fluorescence; stronger effect = lower value; B-score at 10 µM; 310,000 compounds, 0.85% hits;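 active = fluorescence ratio B-score at or below minus 3 SD of library scores, with starting-brightness B-score within 2 SD, cut at about -4.2 in these data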;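 also: channel flux triggered by added potassium and thallium sulfate stimulus; B-score of peak minus minimum fluorescence over baseline after thallium stimulus; more negative B-score means stronger Kir2.1 block with less thallium influx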
* = called active by the depositor; i = inactive.

SMILES	TRPC4 inh	TRPC6 activator	TRPC4 act	TRPC6 inh	TRPC4 PAM	Kir21 block
CC(Sc1ccc(Cl)cc1)C(=O)Nc1ccccc1-c1ccccc1 (configuration not stated)	i	i	i	i	i	-2.3
Nc1cc(=O)[nH]c(SCC(=O)NC2CCCc3ccccc32)n1 (configuration not stated)	i	i	i	i	i	-1.2
COc1ccccc1OCC(=O)NCCSCc1ccc(Cl)cc1	i	i	i	i	i	-4.7*
COc1ccc(S(=O)(=O)N(C)CC(=O)Nc2ccc3c(c2)OCO3)cc1OC	i	i	i	i	i	0.49
COC(=O)Nc1nnc(-c2ccncc2)s1	i	i	i	i	i	0.72
CCCOC(=O)C1=C(C)N(C)C(=O)NC1c1cc2c(cc1[N+](=O)[O-])OCO2 (configuration not stated)	i	i	i	i	i	0.07
COc1ccc(F)cc1CN1CCN(C(=O)CCC(=O)Nc2nnc(C(C)C)s2)CC1	i	i	69*	i	i	2
Cn1cc(S(=O)(=O)NC2CCCCCC2)c(=O)n(C)c1=O	i	i	i	i	i	-3
CCn1c(COc2cccc(OC)c2)nnc1SCC(=O)NC1CCCC1	i	i	i	i	i	0.3
CC(C)(C)NC(=O)c1ccc(C(=O)NC(C)(C)C)cc1	i	i	i	i	i	-0.18
Cn1c(=O)c2c(nc(CN3CCc4ccccc4C3)n2Cc2ccccc2F)n(C)c1=O	i	i	169*	i	i	-1.9
Cc1ccccc1CSc1nnc(-c2ccco2)n1Cc1ccco1	i	i	i	i	i	-8.2*
COc1ccc(-c2n[nH]c3c2C(c2ccc(OC)c(OC)c2)N(c2ccccc2)C3=O)cc1 (configuration not stated)	i	i	i	i	i	-0.23
